HCV NS3 hel inh – blocks Hepatitis C virus NS3 helicase unwinding; NS3 helicase DNA unwinding, Cy5 molecular beacon fluorescence; inhibition, % at 10.9 µM; 290,000 compounds, 0.56% hits; AID 1800;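 active = inhibition above the mean of all tested compounds plus 3 SD, set per campaign, cut at about 35% in these data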;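 note: 0% = DMSO wells and 100% = thioflavine S control wells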
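System: NS3 helicase fragment of HCV / Schedule: 1 h at 25 °C / Control set: DMSO alone as 0% and 110 µM thioflavine S as 100% / Reagent: Cy5/quencher beacon DNA duplex and ATP to start / Technique: Cy5 fluorescence / Replication: singlicate / Evaluation: % inhibition of end-to-start signal ratio versus controls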
IMP-1 inh-1 – blocks Pseudomonas aeruginosa IMP-1 metallo-beta-lactamase. 290,000 compounds, 0.45% hits. inhibition, % at 5.6 µM. purified IMP-1, nitrocefin hydrolysis, epi-absorbance fluorescence;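 active = inhibition above the mean plus 3 SD of all compounds in the same screening run, cut at about 4.5% in these data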;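 note: 0% = IMP-1 with DMSO and 100% = DMSO wells lacking enzyme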
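Assay system: purified recombinant IMP-1 beta-lactamase. Input: IMP-1 0.2 nM before substrate addition. Buffer or medium: Zinc- and detergent-supplemented HEPES buffer, pH 7.1. Schedule: 25 °C, 15 min preincubation, 25 min reaction. Signal: Epi-absorbance fluorescence, 480 nm excitation, 530 nm emission. Evaluation: percent inhibition from optical density relative to buffer-blank wells.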
DNA FID counter – fluorescent intercalator displacement, NS3 helicase counter-screen. DNA fluorescent intercalator displacement, fluorescence. inhibition, % at 7.9 µM. 290,000 compounds, 0.17% hits; in the data active = inhibition above about 37%;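 note: 0% = vehicle and 100% = reference compound; higher means more ethidium bromide displaced from hairpin DNA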
VIM-2 inhibitor – blocks Pseudomonas aeruginosa VIM-2 metallo-beta-lactamase; purified VIM-2, nitrocefin hydrolysis, epi-absorbance fluorescence; inhibition, % at 5.6 µM; 290,000 compounds, 0.89% hits;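 active = inhibition above the mean of all tested compounds plus 3 SD, cutoff set per screening run, cut at about 7.5% in these data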;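 note: red hydrolysis product quenches plate fluorescence so inhibitors raise well fluorescence; 0% = enzyme with DMSO and 100% = DMSO without enzyme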
IMP-1 inh-2 – blocks IMP-1 metallo-beta-lactamase in VIM-2 selectivity screen | shares compounds with VIM-2 inhibitor | purified IMP-1, nitrocefin hydrolysis, epi-absorbance fluorescence | inhibition, % at 5.6 µM | 1,300 tested, under 10 active; call rule not given here;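 note: 0% = enzyme with vehicle and 100% = vehicle without enzyme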
VIM-2 FRET inh – VIM-2 FRET inhibition, artifact counter-screen; shares compounds with VIM-2 inhibitor; inhibition, % at 5.6 µM; purified VIM-2, CCF2 FRET substrate hydrolysis; 1,300 compounds, 23% hits;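 active = inhibition above the mean of all tested compounds plus 3 SD, cut at about 19% in these data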;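 note: 0% = VIM-2 plus DMSO and 100% = no enzyme wells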
TEM-1 inh – TEM-1 inhibition, counter-screen for VIM-2 inhibitors | AID 1866 | shares compounds with VIM-2 inhibitor | Purified TEM-1, nitrocefin hydrolysis, epi-absorbance fluorescence | inhibition, % at 5.6 µM | 1,300 compounds, 3% hits;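 active = inhibition above that campaign's mean inhibition plus 3 SD, cut at about 0.46% in these data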;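 note: 0% = TEM-1 with DMSO and 100% = TEM-1 with 100 µM potassium clavulanate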
Target sequence (P62593 whole entry, looked up): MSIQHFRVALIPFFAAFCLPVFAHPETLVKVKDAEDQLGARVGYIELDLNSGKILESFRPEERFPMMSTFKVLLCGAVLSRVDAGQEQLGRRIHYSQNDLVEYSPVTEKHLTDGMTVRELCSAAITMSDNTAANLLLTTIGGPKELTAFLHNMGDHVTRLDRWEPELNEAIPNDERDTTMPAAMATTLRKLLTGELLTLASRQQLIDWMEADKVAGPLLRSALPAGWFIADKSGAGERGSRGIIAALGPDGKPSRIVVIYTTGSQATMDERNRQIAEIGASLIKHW
VIM-2 confirm 2 – confirmation of P. aeruginosa VIM-2 metallo-beta-lactamase inhibitors; shares compounds with VIM-2 inhibitor; purified VIM-2, nitrocefin hydrolysis, epi-absorbance; inhibition, % at 5.6 µM; 1,300 compounds, 96% hits; AID 2187;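 active = inhibition of the VIM-2 beta-lactamase enzyme above about 11% from the earlier first-round screen, limit read from the data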;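 note: 0% = VIM-2 with DMSO and 100% = buffer wells without enzyme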
Numbers without * were called inactive; . = no result given. In the library only some 1.9% were active in any assay of this set; here they are far more common.

SMILES | HCV NS3 hel inh | IMP-1 inh-1 | DNA FID counter | VIM-2 inhibitor | IMP-1 inh-2 | VIM-2 FRET inh | TEM-1 inh | VIM-2 confirm 2
CC(C)(C)C(=O)Nc1nnc(SCC(=O)NCc2cccs2)s1 | 1 | -2 | -7 | 56* | -3 | 79* | -6 | 61*
CCOc1ccc(NC(=O)c2c(NC(=O)CN3CCCC3)sc3c2CCC3)cc1 | -23 | -2 | -7 | 0 | . | . | . | .
O=C1c2ccccc2C(=O)N1c1cccc2cccnc12 | -3 | -3 | 3 | 14* | -3 | -1 | -3 | 3
Cn1c(=O)c2c(nc(N3CCCCC3)n2CCNC2=NCCC2)n(C)c1=O | 14 | 0 | 8 | 20* | -3 | 2 | -6 | 36*
CCN(CC)CCSc1nnc2c3ccccc3n(Cc3ccccc3)c2n1 | -27 | -3 | 11 | 31* | -3 | 4 | -10 | 49*
CC(C)Oc1ccc(C(=O)Nc2ccc(N3CCCCC3)cc2)cc1 | 1 | -2 | -8 | 0 | . | . | . | .
COCCNC(=O)c1cc2c(=O)n(C)c3ccccc3c2n1C | 2 | -4 | -3 | 14* | -3 | 2 | -7 | 22*
Cc1cc(NCCCn2ccnc2)n2nc(-c3ccc(F)cc3)cc2n1 | -8 | -1 | 15 | 41* | 0 | -12 | 3.0* | 67*
CCN1CCN(Cc2cc(=O)oc3cc4c(cc23)CCC4)CC1 | 2 | -4 | 1 | 13* | -3 | -5 | -3 | 31*
CC(=O)Nc1ccc(Nc2c3c4c(cccc4n(C)c2=O)C(=O)c2ccccc2-3)cc1 | 4 | 0 | 7 | -1 | . | . | . | .
O=C(NCc1ccncc1)Nc1ccccc1F | 5 | -3 | -2 | -2 | . | . | . | .
Cc1ccc(S(=O)(=O)Nc2cccc(C(=O)NCc3ccc(S(N)(=O)=O)cc3)c2)cc1 | 11 | -3 | -17 | -2 | . | . | . | .
Cc1ccnc(NS(=O)(=O)c2cc(-c3cc(C)no3)ccc2C(C)C)c1 | 20 | 0 | -19 | 0 | . | . | . | .
CN(C)S(=O)(=O)c1cccc(NC(=S)N/N=C/c2cccc(O)c2)c1 | 7 | -2 | -5 | 18* | -3 | 16 | -8 | 14*
Cc1cc(=O)oc2c3c(cc(OCC(=O)N4CCC[C@H]4C(=O)O)c12)OC(C)(C)CC3 | 5 | -2 | -27 | 26* | -3 | 46* | -3 | 29*
CCOc1cc(/C=N/n2cnnc2)ccc1OC(=O)c1cccc([N+](=O)[O-])c1 | 3 | 1 | 2 | 13* | -4 | -1 | -4 | 14*
CCN(CC)CCCNC(=O)c1cc2c(=O)n(C)c3ccccc3c2n1C | 6 | -2 | 7 | 22* | -3 | 1 | -5 | 30*
Cc1cc(F)ccc1S(=O)(=O)Nc1ccccc1C(=O)NCc1cccnc1 | 0 | -6 | -13 | -3 | . | . | . | .
O=C(CNC(=O)c1ccco1)N/N=C/c1cccs1 | 9 | -1 | -3 | -3 | . | . | . | .
NC(N)=Nc1nc(-c2ccccc2)c2ccccc2n1 | -24 | -3 | 14 | 14* | -3 | -6 | -4 | 27*
COc1ccc(Nc2c3c(nc4ccccc24)CCC3)c(OC)c1 | -16 | 0 | -2 | 19* | -5 | -3 | -8 | 22*
COc1cc(/C=N/N2CCN(Cc3ccc(C)cc3)CC2)cc(OC)c1O | -13 | -8 | -4 | 22* | -6 | -8 | -9 | 32*
CCOc1ccc(C(C)=O)cc1CN1C(=O)c2ccccc2S1(=O)=O | 0 | -3 | -31 | -1 | . | . | . | .
CCC(CO)Nc1ccc(-c2nn(C)c(=O)c3ccccc23)cc1[N+](=O)[O-] (configuration not stated) | 6 | -1 | -3 | 25* | -4 | -2 | -8 | 45*
Cc1ccc(NC(=O)Cn2nnc(C(=O)NCCc3ccccc3)c2N)c(C)c1 | -6 | 0 | -14 | 1 | . | . | . | .
CCN(CC)CCCNc1nc(SC)nc2sc3c(c12)CCN(C)C3 | -49 | -1 | 17 | 13* | -3 | -2 | -5 | 21*
CC(=O)c1cccc(CN2CCCC(C(=O)Nc3ccc(-c4ccco4)cc3)C2)c1 (configuration not stated) | -64 | -2 | 1 | -1 | . | . | . | .
